Results as given in BindingDB's records for doi:10.1021/jm049337s (Leiden/Amsterdam Center For Drug Research, 2005).

Tests used:
Adenosine receptor A1 [1] = molecular target: T1, Adenosine receptor A1 (Homo sapiens, UniProt P30542); experiment: Association constant for [3H]CCPA binding to Adenosine A1 receptor in the presence of compound; settings: read-out: kon (M-1-s-1)
T1 sequence (P30542 whole entry): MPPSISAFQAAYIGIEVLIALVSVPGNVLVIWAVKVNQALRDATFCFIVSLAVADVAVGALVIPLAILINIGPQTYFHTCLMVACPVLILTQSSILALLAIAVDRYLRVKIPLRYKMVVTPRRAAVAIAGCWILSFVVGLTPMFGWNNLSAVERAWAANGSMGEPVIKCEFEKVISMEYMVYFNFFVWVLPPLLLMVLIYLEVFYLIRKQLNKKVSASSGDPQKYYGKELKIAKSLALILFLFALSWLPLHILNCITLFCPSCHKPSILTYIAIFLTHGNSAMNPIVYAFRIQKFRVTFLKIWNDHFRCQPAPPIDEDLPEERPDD
Procedure, shortened: (§1)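 Kinetics on membranes (30 µg) from CHO cells expressing recombinant human A1 receptors, using [3H]CCPA at 1 nM, with or without compound. Association was started by adding membranes to the radioligand. For dissociation, membranes were preloaded with radioligand for 60 min at 25 °C, then 100 µM 8-cyclopentyltheophylline was added. Bound ligand was separated by GF/B filtration and counted by scintillation; t1/2 and rate constants were derived.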

Adenosine receptor A1 [2] = molecular target: T1, Adenosine receptor A1; experiment: Dissociation constant for [3H]-CCPA binding to Adenosine A1 receptor in the presence of compound; procedure, shortened: as §1

`c1ccc(-c2n/c(=N/C3CCCC3)sn2-c2ccccc2)cc1` gave a kon (Adenosine receptor A1 [1]) of 4.16e+06 M⁻¹ s⁻¹ and a koff (Adenosine receptor A1 [2]) of 0.001 s⁻¹.
